Experimental findings from ChEMBL document CHEMBL4261517, “A structurally guided dissection-then-evolution strategy for ligand optimization of smoothened receptor” (Medchemcomm, 2017) are described below.

Data set [1] can be described thus: Stability of the compound in DMEM at […] by RP-HPLC analysis. The data set is classed as physicochemical.
The target of a further data set is Protein smoothened (Mus musculus, UniProt P56726). The experiment in a line: Antagonist activity at Smo receptor in mouse NIH/3T3 cells harboring GRE-Luc assessed as inhibition of SAG-induced Hh signaling pathway preincubated for 1 to 2 hrs followed by SAG addition and measured after 24 hrs by Bright-Glo luciferase reporter gene assay. Format: functional, cell-based. The gist of the method: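 Light II cells (NIH-3T3 stably carrying a Gli-responsive firefly luciferase reporter) treated with compound for 24 h. Luciferase read-out of Hedgehog pathway inhibition. IC50 reported as mean ± SEM from at least three independent experiments, each run in duplicate.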
Protein smoothened, sequence (P56726 whole entry): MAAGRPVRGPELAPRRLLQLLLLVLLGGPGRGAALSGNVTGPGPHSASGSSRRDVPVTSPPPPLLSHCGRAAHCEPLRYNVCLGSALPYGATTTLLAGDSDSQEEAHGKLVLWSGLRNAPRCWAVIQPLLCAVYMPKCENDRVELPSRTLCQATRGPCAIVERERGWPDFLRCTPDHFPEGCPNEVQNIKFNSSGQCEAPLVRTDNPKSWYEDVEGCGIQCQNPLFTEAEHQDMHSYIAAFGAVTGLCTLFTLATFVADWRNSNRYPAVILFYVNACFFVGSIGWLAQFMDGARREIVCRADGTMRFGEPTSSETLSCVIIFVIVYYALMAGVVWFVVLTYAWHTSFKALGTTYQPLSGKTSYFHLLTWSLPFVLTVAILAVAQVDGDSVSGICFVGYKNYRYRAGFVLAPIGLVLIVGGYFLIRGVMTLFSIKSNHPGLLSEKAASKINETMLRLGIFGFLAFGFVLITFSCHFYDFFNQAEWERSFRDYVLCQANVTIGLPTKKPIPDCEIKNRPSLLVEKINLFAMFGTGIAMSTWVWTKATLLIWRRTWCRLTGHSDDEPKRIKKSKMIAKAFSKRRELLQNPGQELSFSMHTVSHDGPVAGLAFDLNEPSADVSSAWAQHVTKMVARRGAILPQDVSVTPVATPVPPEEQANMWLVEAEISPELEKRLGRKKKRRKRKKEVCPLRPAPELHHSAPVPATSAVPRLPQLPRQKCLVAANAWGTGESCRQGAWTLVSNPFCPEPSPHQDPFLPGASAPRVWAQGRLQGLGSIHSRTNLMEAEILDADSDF
On the technique in general: A reporter such as luciferase makes a cellular process visible.

The target in data set [2] is Protein smoothened (Homo sapiens) (UniProt Q99835). As to the kind of experiment: Binding affinity to recombinant human N-terminal FLAG/His10-tagged/C-terminal His10-tagged flavodoxin-fused Smo receptor expressed in HEK293F cells assessed as melting temperature at 100 uM after 40 mins by CPM dye based spectrofluorometric method. Format: cell-based. A digest of the protocol: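 Purified SMO in micelles mixed with thiol-reactive CPM dye and thermally denatured. Fluorescence (365/460 nm) followed as exposed cysteines react. Tm taken as the temperature at which 50% of the fluorescence increase is reached.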
Protein smoothened (Homo sapiens), sequence (Q99835 whole entry, the tested form may be a part): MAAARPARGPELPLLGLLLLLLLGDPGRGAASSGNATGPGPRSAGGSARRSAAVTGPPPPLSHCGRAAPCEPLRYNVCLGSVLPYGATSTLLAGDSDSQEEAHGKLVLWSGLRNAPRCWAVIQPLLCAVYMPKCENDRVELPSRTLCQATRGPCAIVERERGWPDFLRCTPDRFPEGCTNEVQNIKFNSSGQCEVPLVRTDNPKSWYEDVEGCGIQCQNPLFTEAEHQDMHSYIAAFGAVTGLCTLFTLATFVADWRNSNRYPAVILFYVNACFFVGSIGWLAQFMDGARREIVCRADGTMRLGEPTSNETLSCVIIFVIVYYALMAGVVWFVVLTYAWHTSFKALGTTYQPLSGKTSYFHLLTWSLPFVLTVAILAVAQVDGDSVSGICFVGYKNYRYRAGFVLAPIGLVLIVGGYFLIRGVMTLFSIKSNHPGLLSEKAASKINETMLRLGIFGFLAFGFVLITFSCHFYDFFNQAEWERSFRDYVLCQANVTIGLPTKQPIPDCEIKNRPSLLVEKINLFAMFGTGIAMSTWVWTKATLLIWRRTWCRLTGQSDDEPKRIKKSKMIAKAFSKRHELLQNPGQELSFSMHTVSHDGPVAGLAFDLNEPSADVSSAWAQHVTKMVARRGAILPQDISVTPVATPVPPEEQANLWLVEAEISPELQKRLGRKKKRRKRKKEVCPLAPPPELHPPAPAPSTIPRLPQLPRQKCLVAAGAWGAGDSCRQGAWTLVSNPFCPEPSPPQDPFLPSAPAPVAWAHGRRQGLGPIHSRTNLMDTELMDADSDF

In the case of `CN(C(=O)c1ccc(F)cc1C(F)(F)F)C1CCN(c2ccc(-c3ccnn3C)c3ccccc23)CC1`, in data set [1], the Stability result is “Stable”. Take `CN(Cc1ccc(F)cc1C(F)(F)F)C1CCN(c2nnc(-c3ccnn3C)c3ccccc23)CC1`: the Stability entry in data set [1] is listed as “Stable”. The same measure, in the same setting: the entry for `CN(C(=O)c1ccc(F)cc1C(F)(F)F)C1CCN(c2nnc(-c3ccnn3C)c3ccccc23)CC1` [TALADEGIB] is “Stable”. Turning to `CN(C(=O)c1ccc(F)cc1)C1CCN(c2nnc(-c3ccnn3C)c3ccccc23)CC1`, the IC50 (as a rule, the midpoint of a concentration-inhibition curve) on Protein smoothened stood at 1570 nM. Moreover, the Tm in data set [2] is 59.1 °C. Consider `COC(=O)c1ccc(C(=O)N(C)C2CCN(c3nnc(-c4ccnn4C)c4ccccc34)CC2)cc1`, for which the IC50 on Protein smoothened is greater than 10000 nM. The Tm in data set [2] is 60.3 °C. The matching figures for `CN(C(=O)c1ccc(CC=O)cc1)C1CCN(c2nnc(-c3ccnn3C)c3ccccc23)CC1`: greater than 10000 nM and 60.2 °C. With `CN(C(=O)c1ccccc1)C1CCN(c2nnc(-c3ccnn3C)c3ccccc23)CC1`, in data set [1], the Stability entry is on record as “Stable”. Take `CN(C)c1ccc(C(=O)N(C)C2CCN(c3nnc(-c4ccnn4C)c4ccccc34)CC2)cc1`: the IC50 at Protein smoothened turned out to be 1410 nM. In addition, in data set [2], the Tm is 58.5 °C. For the molecule `CN(C(=O)c1ccc(F)cc1C(F)(F)F)C1CCN(c2nnc(Cl)c3ccccc23)CC1`, in data set [1], the Stability entry is listed as “Stable”. On to `CN(C(=O)c1ccc(S(=O)(=O)O)cc1)C1CCN(c2nnc(-c3ccnn3C)c3ccccc23)CC1`, for which the IC50 at Protein smoothened was found to be 2680 nM. For the same molecule, the Tm in data set [2] was determined as 59.4 °C. On to `CN(C(=O)c1ccc(B(O)O)cc1)C1CCN(c2nnc(-c3ccnn3C)c3ccccc23)CC1`, for which the IC50 on Protein smoothened is 870 nM. In data set [2], the Tm came to 59.4 °C. `CN(C(=O)c1ccc(OCc2ccccc2)cc1)C1CCN(c2nnc(-c3ccnn3C)c3ccccc23)CC1`: the IC50 on Protein smoothened was 1800 nM. Further, the Tm in data set [2] was 58.4 °C. For `CN(C(=O)c1ccc([N+](=O)[O-])cc1)C1CCN(c2nnc(-c3ccnn3C)c3ccccc23)CC1`, the IC50 at Protein smoothened was found to be 236 nM. The Tm in data set [2] turned out to be 61 °C.

Regarding `CN(C(=O)c1ccc(N)cc1)C1CCN(c2nnc(-c3ccnn3C)c3ccccc23)CC1`, the IC50 on Protein smoothened was 2020 nM. Moreover, in data set [2], the Tm was determined as 58.2 °C.

Regarding `CN(C(=O)c1ccc(S(N)(=O)=O)cc1)C1CCN(c2nnc(-c3ccnn3C)c3ccccc23)CC1`, the IC50 on Protein smoothened was 3240 nM. Further, the Tm in data set [2] amounted to 57.1 °C. For `CN(C(=O)c1ccc(NCC(=O)O)cc1)C1CCN(c2nnc(-c3ccnn3C)c3ccccc23)CC1`, the IC50 at Protein smoothened was greater than 10000 nM. In addition, in data set [2], the Tm stood at 56.8 °C.

`CN(C(=O)c1ccc(C(=O)O)cc1)C1CCN(c2nnc(-c3ccnn3C)c3ccccc23)CC1`: the IC50 on Protein smoothened is greater than 10000 nM. For the same molecule, the Tm in data set [2] is 56.8 °C. With `CN(C(=O)c1ccc(Oc2ccccc2)cc1)C1CCN(c2nnc(-c3ccnn3C)c3ccccc23)CC1`, at Protein smoothened, the IC50 worked out at 270 nM. The Tm in data set [2] stood at 59.6 °C.

Regarding `CN(C(=O)c1ccc(S(C)(=O)=O)cc1)C1CCN(c2nnc(-c3ccnn3C)c3ccccc23)CC1`, the IC50 on Protein smoothened is greater than 10000 nM. Further, the Tm in data set [2] amounted to 56.3 °C. The matching figures for `CN(C(=O)c1ccc(C=O)cc1)C1CCN(c2nnc(-c3ccnn3C)c3ccccc23)CC1`: 2890 nM and 59 °C. For `CN(C(=O)c1ccc(C(N)=O)cc1)C1CCN(c2nnc(-c3ccnn3C)c3ccccc23)CC1`, in that order: 3020 nM and 59.7 °C.
